Reference: ChEMBL document CHEMBL4513216, “Probing the Open Global Health Chemical Diversity Library for Multistage-Active Starting Points for Next-Generation Antimalarials” (ACS Infect Dis, 2020)

experiment: Toxicity liver stage against HepG2, at 10uM; type: cell-based; design: test concentration 10 uM, cell line HepG2-A16-CD81EGFP; conditions: human, HepG2-A16-CD81EGFP cells; read-out: INHIBITION
Summary of the method: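 Uninfected HepG2-A16-CD81EGFP cells, 3 × 10^3 per well, 1536-well, plated on prespotted compound at 10 μM final, parasite-free screening media added to match infected plates; puromycin 10 μM positive, DMSO 0.5% negative; run in parallel with 48 h PbLuc assay at 37 °C, 5% CO2; viability by CellTiter-Glo luminescence, normalized to controls.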

Row | SMILES | cytotoxicity at 10 µM [%]
1 | COc1cc(CN2CCCCCC2c2cccs2)cc(OC)c1O (configuration not stated) | 8.6
2 | O=C(C1CC1)N1CCN2C[C@H](c3ccccc3)[C@@H](CO)[C@H]2C1 | 4.9
3 | Cc1nn2c(NC(=O)CSc3nccn3C)csc2nc1=O | 9.71
4 | O=c1c(NCc2ccccn2)c(NCC(O)CN2CCOCC2)c1=O (configuration not stated) | -54.5
5 | N#Cc1cccnc1OC1CCN(S(=O)(=O)c2ccc(Br)cc2)CC1 | 3.61
6 | O=S(=O)(NCC(O)c1ccc2c(c1)CCO2)c1ccccc1F (configuration not stated) | -8.25
7 | Cn1cc(C(=O)Nc2ccc(CC(=O)NCC(F)(F)F)cc2)nn1 | 10.8
8 | CCn1ncc2c1CN(C(=O)c1ccc3c(c1)OCO3)CC2COC (configuration not stated) | 8.7
9 | Cc1noc(C2CN(S(C)(=O)=O)Cc3ccnn3C2)n1 (configuration not stated) | 4.92
10 | COCC1CN(S(=O)(=O)C2CC2)Cc2ncn(CC3CC3)c21 (configuration not stated) | 9.03
11 | COc1cccc(Cn2c(=O)n(C)c(=O)c3sccc32)c1 | 3.29
12 | Cc1cc(O)n(-c2ccccc2Cl)c(=O)c1C#N | 2.96
13 | COCCC(=O)Nc1cnn(COc2ccc(F)cc2Cl)c1 | -8.68
14 | O=C(c1ccnn1COc1ccc(Cl)cc1)N1CCOCC1 | -3.94
15 | CN(C)Cc1cccc(-c2cccnc2C(=O)NCc2cn(C)cn2)c1 | 4.09
16 | Cc1nc(Nc2ncc(C)s2)cc(C2CCCN2S(C)(=O)=O)n1 (configuration not stated) | -37.6
17 | c1cc(-c2nc(C3CCN(Cc4ccsc4)CC3)no2)ccn1 | -26.5
18 | CC(=O)N1CCC(c2ccnc(Nc3cnccn3)n2)C1 (configuration not stated) | -0.182
19 | CC(C)(C)c1n[nH]cc1CN1CCc2nc3ccsc3c(=O)n2CC1 | 6.12
20 | Cc1ccc(OCCCNC(=O)C(C)Sc2nncn2C)cc1 (configuration not stated) | -45
21 | CCN1CCN(c2ccccc2NC(=O)NCc2ccon2)CC1 | 10.4

Row | SMILES | cytotoxicity at 10 µM [%]
22 | CN(Cc1ccco1)C(=O)C1CCCc2ccccc21 (configuration not stated) | 3.68
23 | NC(=O)CSCC(=O)NCC1CCCC1 | 3.15
24 | COCCNC(=O)N1CCOCC1c1c(C)nn(C)c1C (configuration not stated) | -8.18
25 | Cc1cc(C)n(CC(C)NC(=O)NCc2c(C)cc(C)[nH]c2=O)n1 (configuration not stated) | -6.58
26 | N#Cc1cccc(CN2CCCC2c2ccc[nH]2)c1 (configuration not stated) | -11.9
27 | CCN(C1CCN(Cc2ncc(C(C)(C)C)o2)CC1)S(C)(=O)=O | -4.15
28 | CCC(CC)C(=O)Nc1ccc2oc(=O)n(CCN(C)C)c2c1 | -13.7
29 | O=C1NCC2CN(Cc3ccccc3OCc3ccccn3)CCN12 (configuration not stated) | -1.36
30 | COc1ccc(N(C(=O)c2ccccn2)C(C)C)cc1F | -1.26
31 | CS(=O)(=O)CCSCc1ccc(Br)c(F)c1 | 0.49
32 | O=C(C[S+]([O-])Cc1c(Cl)cccc1Cl)N1CCc2sccc2C1 (configuration not stated) | -7.23
33 | Cc1cccc(C(C)(C)NC(=O)CCS(C)(=O)=O)c1 | 2.41
34 | CCCc1nc(C)c(C(=O)NCCn2ccnc2)s1 | 8.14
35 | Cc1cccc2c(CCNC(=O)NCCC[S+](C)[O-])c[nH]c12 (configuration not stated) | -25.4
36 | CN(CCOc1ccc(Cl)cc1)Cc1ccc(S(=O)(=O)N(C)C)o1 | 33.6
37 | CC(C)Cc1noc(CN2CCOCC2C)n1 (configuration not stated) | 2.8
38 | Cc1cccc(C(=O)N2CCN(CCC(C)C)CC2)n1 | -3.53
39 | O=C(Nc1ccncc1)NC1CCN(c2ccccc2Cl)C1=O (configuration not stated) | -43.6
40 | CSCC(=O)Nc1nccn1Cc1ccc(Br)cc1 | -45.8
41 | COc1cc(N2C[C@@H]3COC[C@@H](Cc4nnc(C)o4)[C@@H]3C2)ncn1 | -112
42 | C=Cc1ccc(C(=O)N2CCCC(Nc3ccccc3)C2)cc1 (configuration not stated) | -9.01

Row | SMILES | cytotoxicity at 10 µM [%]
43 | O=C(N[C@H]1CN(c2nc(CO)cs2)C[C@@H]1C1CC1)C1CCCCC1 | -0.464
44 | CCc1ncc(C(=O)N(CCOC)Cc2nccs2)cn1 | -1.47
45 | CCCS(=O)(=O)NCc1cccnc1Oc1ccc(C)c(F)c1F | -2.19
46 | CCC(=O)Nc1cccc(C(=O)NCCC2=CSC3=NCCCN23)c1 | 1.93
47 | Cc1cc(-c2nn(C)c(Cl)c2CN2CCC3(CC2)[C@H](O)C[C@@H]3O)no1 | -5.66
48 | Cc1ccc2nc(-c3cnc(N)nc3)c(C)c(C(=O)N(C)C)c2c1 | -13.8
49 | CCCC(C)NCc1cccnc1N1CCN(c2ccccn2)CC1 (configuration not stated) | 6.99
50 | CN(Cc1cc2n(n1)CCNC2)Cc1noc(C2CCC2)n1 | 15.2
51 | CSCCN1CCC(NC(=O)c2cccc(C3CCCNC3)c2)CC1 (configuration not stated) | 0.49
52 | CCO[C@H]1C[C@@H](O)C12CCN(C1Cc3ccccc3C1)CC2 | 4.54
53 | COC(=O)c1ccc(-c2noc(CN(CCO)Cc3cccs3)n2)cc1 | 6.43
54 | Nc1nc(CCC(=O)N2C[C@H](c3ccccc3)[C@@H](N)C2)cs1 | 4.49
55 | CC(C)OC(=O)N1CCCC(c2nccn2Cc2ccncc2)C1 (configuration not stated) | 4.56
56 | Cn1cnnc1CCC(=O)N1CCCC(OCc2cccnc2)C1 (configuration not stated) | 2.66
57 | Cc1ncc(CC(=O)N2CCC3(CCC(=O)N(C4CC4)C3)CC2)c(=O)[nH]1 | -45.1
58 | CC1CCCN(Cc2ccc(C(N)=O)cc2)C1 (configuration not stated) | -10.4
59 | CC(C1CCN(Cc2cnn(C)c2C2CC2)CC1)N(C)C (configuration not stated) | 7.88
60 | CN(C)CCn1ccnc1C1CCN(c2cc(N)nc(N)n2)CC1 | 0.829
61 | Cc1nc[nH]c1-c1nccn1-c1ccc(C(N)=O)c(N2CCCC2)c1 | 6.23
62 | O=C(c1cccs1)N1CCC(n2nc(-c3ccco3)ccc2=O)CC1 | -6.62
63 | COCC(=O)N1CCC(c2nccnc2Oc2cccnc2C)CC1 | 6.79

Row | SMILES | cytotoxicity at 10 µM [%]
64 | COCc1cccc(CNCc2c(C(C)C)nn(C)c2N(C)C)c1 | -7.16
65 | Cc1ccn2ncc(C(=O)N3CCCC(n4cccn4)C3)c2n1 (configuration not stated) | -24.3
66 | CCc1ncncc1C(=O)N1CCN(Cc2ccco2)CC1 | -4.91
67 | CN1CCN(C(=O)c2ccc(=O)n(C)c2)c2ccccc21 | -11.5
68 | CCC(=O)NC1CCN(c2cccc(CC)c2)CC1 | -4.16
69 | Cc1cccc(C)c1OCCNC(=O)NC(C)c1nncn1C (configuration not stated) | 7.8
70 | Cc1cc(C[C@@H]2COC[C@H]2NCc2ccc(Cl)c(Cl)c2)on1 | -5.44
71 | Cc1noc([C@@H]2CC[C@@H]3[C@@H](CCN3c3nnc(C)s3)O2)n1 | 9.28
72 | Cc1cnc(N2CCC3(CC2)CC3CNC(=O)C2CCC2)nc1 (configuration not stated) | 38
73 | CC(C)(C)C(=O)N1C[C@H](c2ccsc2)[C@H]2CN(C3CCCCC3)CC[C@H]21 | 5.9
74 | Cc1ccc(N2CCO[C@H]3CN(Cc4ccccn4)C[C@H]32)nn1 | -79.8
75 | O=C(CC1CC1)NCc1cn2c(n1)CN(Cc1cccc(F)c1)CC2 | -85.8
76 | Cc1ccc2c(CC(=O)N(C)CCN(C)C)c(C)[nH]c2c1C | 8.42
77 | CN1CCCCC12CCN(C(=O)c1cccn1C)CC2 | 8.22
78 | O=C(COc1ccccc1)N1C[C@@H]2COC[C@]2(COc2cccnc2)C1 | -100
79 | O=C(C1CCCCC1)N1CCC2(CCCN2CC2CC2)CC1 | 3.56
80 | CCS(=O)(=O)N1CCOC2(CCCN(c3ccccn3)C2)C1 (configuration not stated) | 3.16
81 | CN1[C@@H]2CC[C@H]1CN(C(=O)CCc1csc(N)n1)CC2 | -0.0143
82 | O=C(NCC1CCC(c2nnc(-c3cccnc3)o2)CC1)C1CC1 (configuration not stated) | 3.15
